According to publication PMC6662154 (ACS Central Science, 2019):
Where no end group is shown, it is not given here.

What was measured:
PscE–PscG heterodimer = target: T1, PscE–PscG heterodimer (Pseudomonas aeruginosa, UniProt P95435); experiment: Fluorescence polarization competitive binding assay
T1 sequence (P95435 1-115): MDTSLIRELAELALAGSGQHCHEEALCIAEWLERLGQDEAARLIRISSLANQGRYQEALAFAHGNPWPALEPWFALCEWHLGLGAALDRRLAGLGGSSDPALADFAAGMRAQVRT
T1 sequence (Q9I317 1-67 partner): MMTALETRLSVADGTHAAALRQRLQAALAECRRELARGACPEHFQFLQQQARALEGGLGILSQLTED

[1] = test system: secretion of ExoS by PAO1; experiment: Inhibition of T3SS-mediated effector secretion; type: cell-based, Pseudomonas aeruginosa; details: 100 μM; PAO1 grown under low-calcium conditions
In short: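 To induce the T3SS, overnight PAO1 was diluted to OD600 0.3 in LB containing 5 mM EGTA and 20 mM MgCl2, with test compound, then shaken gently 3–4 h to OD 1.5. Controls were LB with 2% DMSO, and EGTA/MgCl2 medium with 2% DMSO. Supernatant proteins were TCA-precipitated (10%, 2 h on ice). Secreted and total ExoS were immunoblotted and measured by densitometry as % secreted of total; mean ± SD, three experiments.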

[2] = test system: J774A.1 cells infected with PAO1; experiment: LDH release assay, PAO1-infected macrophages; type: cell-based, mouse; details: different concentrations, MOI 8, 5 h
[3] = test system: intracellular PAO1 in J774A.1 cells; experiment: Quantification of intracellular bacteria in macrophages; type: cell-based, Pseudomonas aeruginosa; details: different concentrations; gentamicin at 2 h postinfection
In short: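 J774A.1 cells were seeded at 5 × 10^4 per well, grown 24 h and switched to serum-free medium 1 h before infection with mid-exponential PAO1 at MOI 8. Cells were infected 2 h with test compound (0–100 μM, 2% DMSO), washed, and exposed to gentamicin (50 μg/mL) for 2 h. Lysates were plated for intracellular counts, normalised to mock-treated infected cells; mean ± SD, three experiments.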

[4] = test system: PAO1 in the bronchoalveolar lavage; experiment: Bacterial burden in bronchoalveolar lavage of PAO1-infected mice; type: in vivo, mouse; details: single dose 100 μM at the time of infection; sampled 18 h postinfection
In short: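 Female 6-week-old C57BL/6J mice were lightly anaesthetised with inhaled sevoflurane and given PAO1 intranasally (1 × 10^7 CFU in 20 μL PBS). Test compound (100 μM, 1% DMSO) was given with the inoculum; PBS with 1% DMSO served as mock treatment. At 18 h the animals were killed. Lavage was plated for counts. Lungs were formalin-fixed, paraffin-embedded, H&E-stained and scored by degree of inflammation.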

PscG = target: T2, PscG (Pseudomonas aeruginosa, UniProt P95435 1-115); experiment: fluorescence polarisation
T2 sequence (looked up): T1 sequence (P95435 1-115)

[5] = target: T3, preformed PscE–PscG heterodimer (Pseudomonas aeruginosa, UniProt Q9I317 1-67; P95435 1-115); experiment: fluorescence polarisation
T3 sequence (looked up) 1: T1 sequence (Q9I317 1-67 partner)
T3 sequence (looked up) 2: T1 sequence (P95435 1-115)

[6] = target: T3, preformed PscE–PscG heterodimer; experiment: ITC
[7] = target: T3, preformed PscE–PscG heterodimer; experiment: fluorescence polarisation; remark: listed apart in the source

For Cc1coc2c1C(=O)C(=O)c1c-2ccc2c1CCCC2(C)C [tanshinone 2A], the “competition with FAM-PscF69–85 for PscE–PscG binding (result in words)” value (from here on “competition”) (PscE–PscG heterodimer) was “inactive”.

In the case of C[C@H]1COC2=C1C(=O)C(=O)c1c2ccc2c1CCCC2(C)C [crpTSN, cryptotanshinone], the “competition” value (PscE–PscG heterodimer) is reported as “inactive”, the “effect on secretion of ExoS” value [1] is reported as “no inhibitory activity” and the “inhibition of Pseudomonas-aeruginosa-induced cell lysis (LDH release), in words” value [2] is reported as “inactive”.

For CC(Oc1ccc(Cl)cc1Cl)C(=O)NCc1ccc2c(c1)OCO2 (stereo not drawn) [MBX-1641], the “competition” value (PscE–PscG heterodimer) was “no effect”, the “inhibition of Pseudomonas-aeruginosa-induced cell lysis (LDH release), in words” value [2] was “inhibited” and the “inhibition of intracellular bacterial survival / proliferation of PAO1” value [3] was “inhibited”. For the same molecule, the “bacterial burden in the bronchoalveolar lavage” value [4] was “reduced bacterial burden”.

TVTRALRDLMQGILQKI (peptide, UniProt P95434 69-85, looked up, also: fluorescein (FAM) label) [^FAMPscF^69–85] was tested, and the Kd (PscG) was 10800 nM and the Kd [5] was 52 nM.

For TVTRALRDLMQGILQKI (peptide, UniProt P95434 69-85, looked up) [PscF^69–85], the Kd [6] was 51.5 nM and the IC50 [7] was 4320 nM.
